# Experimental data taken from ChEMBL document CHEMBL1938290, “Synthesis of 5-benzyl-2-phenylpyrazolo[1,5-a]pyrazin-4,6(5H,7H)-dione derivatives and discovery of an apoptosis inducer for H322 lung cancer cells” (Bioorg Med Chem Lett, 2012).
# Activity calls are given as the source filed them. No cut-off for these calls is given here.
# Legend:
# A549 [1] = assay: Cytotoxicity against human A549 cells expressing wild type p53 at 20 uM after 24 hrs by SRB assay; assay type: functional, cell-based
# How it was run: (§1)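 A549 (p53 wild-type) lung cancer cells exposed to compound at 20 or 40 µM for 24 or 48 h respectively. Growth/viability then measured by SRB staining with a spectrophotometric read-out, expressed as % of untreated control.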
# A549 [2] = assay: Cytotoxicity against human A549 cells expressing wild type p53 at 40 uM after 48 hrs by SRB assay; assay type: functional, cell-based; how it was run: as §1
# HUVEC = assay: Cytotoxicity against HUVEC up to 40 uM by SRB assay; assay type: cell-based; settings: human
# NCI-H322 [3] = assay: Induction of apoptosis in human NCI-H322 cells assessed as chromatin condensation at 10 to 40 uM after 24 hrs by Hoechst 33258 staining-based fluorescent microscopy; assay type: functional, cell-based
# How it was run: (§2)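 H322 cells cultured 24 h with compound or vehicle (0.1% DMSO), then stained with Hoechst 33258. Viewed by fluorescence microscopy at 400×, scoring condensed chromatin and nuclear granulation (blue fluorescence). Apoptotic cell ratio expressed vs control as mean ± SE, n = 3.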
# NCI-H322 [4] = assay: (§3) Cytotoxicity against human NCI-H322 cells expressing p53 mutant after 24 hrs by SRB assay; assay type: functional, cell-based
# How it was run: (§4)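 H322 cells exposed to 10, 20, 30 or 40 µM, alongside untreated control, for 24 h. SRB viability read by spectrophotometer. Mean ± SE, n = 3. IC50 taken from the dose–response at 24 h.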
# [5] = as §3; assay type: functional, cell-based; settings: NCI-H322, 24 h; how it was run: as §4
# NCI-H322 [6] = assay: Induction of apoptosis in human NCI-H322 cells assessed as nuclear granulation at 10 to 40 uM after 24 hrs by Hoechst 33258 staining-based fluorescent microscopy; assay type: functional, cell-based; how it was run: as §2
# NCI-H322 [7] = assay: Cytotoxicity against human NCI-H322 cells expressing p53 mutant at 20 uM after 24 hrs by SRB assay; assay type: functional, cell-based
# How it was run: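 H322 (p53-mutant) cells treated at 20 µM or left untreated for 24 h. Viability measured by SRB assay and given as % of untreated control. Mean ± SE, n = 3, significance P < 0.05 vs control.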
# [8] = Solubility of the compound; assay type: physicochemical
Structure (SMILES),Activity (A549 [1]),Activity (A549 [2]),also measured
O=C1Cn2nc(-c3ccc(Cl)cc3)cc2C(=O)N1Cc1ccccc1,inactive,inactive,
O=C1Cn2nc(-c3ccccc3)cc2C(=O)N1CCc1ccc(F)cc1,inactive,inactive,
O=C1Cn2nc(-c3ccc(Cl)cc3)cc2C(=O)N1CCc1ccc(F)cc1,inactive,inactive,
O=C1Cn2nc(-c3ccccc3)cc2C(=O)N1Cc1ccccc1,inactive,inactive,
COc1ccc(-c2cc3n(n2)CC(=O)N(CCc2cccc(OC)c2)C3=O)cc1,inactive,inactive,
COc1ccc(-c2cc3n(n2)CC(=O)N(CCc2ccc(F)cc2)C3=O)cc1,inactive,inactive,
COc1ccc(-c2cc3n(n2)CC(=O)N(CCc2ccccc2)C3=O)cc1,inactive,inactive,Activity (HUVEC): Non-toxic; Activity (NCI-H322 [3]): Active; Activity (NCI-H322 [4]): Dose-dependent effect; IC50 [5]: 28.5 µM; Activity (NCI-H322 [6]): Active
COc1cccc(CCN2C(=O)Cn3nc(-c4ccc(Cl)cc4)cc3C2=O)c1,inactive,inactive,
O=C1Cn2nc(-c3ccccc3)cc2C(=O)N1CCc1ccccc1,inactive,inactive,
COc1cccc(CCN2C(=O)Cn3nc(-c4ccccc4)cc3C2=O)c1,inactive,inactive,
O=C1Cn2nc(-c3ccc(Cl)cc3)cc2C(=O)N1CCc1ccccc1,inactive,inactive,
COc1ccc(-c2cc3n(n2)CC(=O)N(Cc2ccccc2)C3=O)cc1,inactive,inactive,Activity (NCI-H322 [7]): Active; solubility [8]: Insoluble
